Assay [1] concerns NCI-H322M. Description: Antiproliferative activity against human NCI-H322M cells incubated for 48 hrs by sulforhodamine B assay. The format is functional. The gist of the method:
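Run externally by the US National Cancer Institute as part of its 60 human cancer cell line cytotoxicity screen (NCI-60).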

A short description of assay [2]: Cytotoxicity against human HCT116 cells after 72 hrs by MTT assay. The format is functional, cell-based. As to conditions: HCT-116, 72 h. The gist of the method: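 Log-phase cells at 40,000–50,000 cells/mL in DMEM with 10% FBS and antibiotics were seeded and cultured overnight at 37 °C, 5% CO₂. Compounds were diluted in DMSO/PBS from 10^-4 to 10^-9 M and applied for 72 h. MTT (5 mg/mL stock) was then added for 4 h and absorbance read at 570 nm. IC50 came from nonlinear regression on triplicate wells, averaged.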

For assay [3], the system named is U-251. Description: Antiproliferative activity against human U251 cells incubated for 48 hrs by sulforhodamine B assay. The format is functional. Conditions: U-251, 48 h. (In general: Sulforhodamine B stains cellular protein and so reports cell mass.)
Where [4] appears, read: read-out: pLC50 (the source's name) (converted).

Broadly, the GI50 is the concentration that inhibits growth by half. Lower therefore signals greater sensitivity of the cells. As a reminder, the IC50 is the concentration that inhibits the measured activity by half. Turning to `COc1ncc(-c2ccc3nccc(C#CCN4CCN(S(C)(=O)=O)CC4)c3c2)cc1NS(=O)(=O)c1ccc(F)cc1F`, the GI50 in assay [1] was 110 nM; in assay [3], 178 nM. Moreover, the CC50 in assay [1] (setting [4]) was 36.3 µM; in assay [3] (setting [4]) it was 4.68 µM. For the same compound, the TGI is 6.92 µM in assay [1] (read-out: pTGI (converted)) and 1510 nM in assay [3] (read-out: pTGI (converted)). This compound registered an IC50 in assay [2] of 930 nM.

Values taken from ChEMBL document CHEMBL3763019, “Discovery of benzenesulfonamide derivatives as potent PI3K/mTOR dual inhibitors with in vivo efficacies against hepatocellular carcinoma” (Bioorg Med Chem, 2016).
